Hits are enriched below; roughly 12% of the tested compounds scored in any of these assays.
ABCB1 inh: human ABCB1 inhibition, ABCG2 as counter-screen | P08183 | CCRF-Adr cells, JC-1 efflux, flow cytometry | inhibition, % at 6.6 µM | 190,000 tested, 0.067% active; in the data active = inhibition above about 40%;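 note: 0% = vehicle and 100% = reference inhibitor; higher value means more JC-1 retained so stronger ABCB1 efflux block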
Target sequence (P08183 whole entry, looked up): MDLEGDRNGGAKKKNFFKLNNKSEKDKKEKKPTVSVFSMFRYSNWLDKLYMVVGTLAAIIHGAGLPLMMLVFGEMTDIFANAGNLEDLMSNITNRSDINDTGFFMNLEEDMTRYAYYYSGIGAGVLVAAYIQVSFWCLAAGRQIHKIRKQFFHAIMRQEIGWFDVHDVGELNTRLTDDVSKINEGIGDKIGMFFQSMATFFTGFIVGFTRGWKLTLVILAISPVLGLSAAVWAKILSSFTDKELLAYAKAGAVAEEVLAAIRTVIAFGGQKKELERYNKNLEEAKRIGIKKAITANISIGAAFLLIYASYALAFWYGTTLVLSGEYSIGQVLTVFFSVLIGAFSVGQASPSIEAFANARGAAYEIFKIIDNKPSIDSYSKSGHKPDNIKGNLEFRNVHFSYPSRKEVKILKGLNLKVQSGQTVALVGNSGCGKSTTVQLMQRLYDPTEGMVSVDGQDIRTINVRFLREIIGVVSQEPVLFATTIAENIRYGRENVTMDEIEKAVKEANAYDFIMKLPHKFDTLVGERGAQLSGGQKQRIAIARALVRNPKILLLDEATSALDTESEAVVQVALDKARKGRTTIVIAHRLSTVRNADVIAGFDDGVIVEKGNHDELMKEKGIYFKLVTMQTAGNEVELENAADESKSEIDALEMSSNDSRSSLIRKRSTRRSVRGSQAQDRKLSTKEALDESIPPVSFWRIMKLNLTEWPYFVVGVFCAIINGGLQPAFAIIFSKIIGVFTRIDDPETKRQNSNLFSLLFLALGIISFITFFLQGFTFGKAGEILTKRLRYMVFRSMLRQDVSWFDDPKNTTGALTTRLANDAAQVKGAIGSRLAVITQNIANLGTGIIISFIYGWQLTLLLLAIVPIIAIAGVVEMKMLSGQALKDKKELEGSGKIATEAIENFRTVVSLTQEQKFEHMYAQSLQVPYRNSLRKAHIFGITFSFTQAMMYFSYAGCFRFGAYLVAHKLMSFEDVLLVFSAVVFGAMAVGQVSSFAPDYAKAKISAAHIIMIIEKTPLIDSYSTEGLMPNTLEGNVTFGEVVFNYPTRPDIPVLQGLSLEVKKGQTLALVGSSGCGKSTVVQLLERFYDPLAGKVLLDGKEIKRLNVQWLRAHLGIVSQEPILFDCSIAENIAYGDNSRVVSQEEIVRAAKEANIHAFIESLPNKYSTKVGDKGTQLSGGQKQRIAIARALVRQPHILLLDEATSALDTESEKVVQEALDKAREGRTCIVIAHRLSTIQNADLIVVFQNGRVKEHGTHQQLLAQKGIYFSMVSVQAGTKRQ
ABCG2 inh: blocks JC-1 efflux by human ABCG2 transporter; AID 1325; Q9UNQ0; inhibition, % at 6.6 µM; IgMXP3 cells, flow cytometry; 190,000 tested, 0.1% active;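 active = inhibition above 80%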;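 note: 0% = DMSO and 100% = nicardipine control wells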
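test system = two drug-resistant human cell lines, ABCG2 and ABCB1 | amount = 3 million cells/mL final, two lines in 1:1 ratio | reagent = JC-1 transporter substrate | doses = one concentration, 6.6 µM final | incubation = 10 min at 25 °C | signal = flow cytometric JC-1 green MFI at 530 nm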
RAM network inh: blocks the yeast RAM network; S. cerevisiae dse1pr::URA3 reporter, 5-FOA growth OD615, 2 d; analog-sensitive cbk1-as2 kinase mutant strain; inhibition, % at 50 µM; 190,000 tested, 1.8% active; AID 868;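 active = inhibition above a set limit, 3 SD over mean compound inhibition, cut at about 8.4% in these data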;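 note: 0% = DMSO-only wells with no growth and 100% = 10 µM 1-NA-PP1 full growth; inhibition rescues growth on 5-FOA so higher OD means more RAM inhibition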
WT yeast gro inh: growth inhibition of WT yeast, mitochondrial fusion screen; mitochondrial fusion phenotypic screen, WT strain; inhibition, % at 10 µM; 190,000 tested, 2.1% active; AID 1362; in the data active = inhibition above about 58%; tested in S. cerevisiae
Lmaj promast: reduces viability of Leishmania major promastigotes | AID 1063 | inhibition, % at 10 µM | resazurin fluorescence viability | 200,000 tested, 9% active; in the data active = inhibition above about 50%;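 note: promastigotes grown with compound for 44 hours at 28 °C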
The depositor's hits bear a star; . = not tested or not shown.

SMILES | ABCB1 inh | ABCG2 inh | RAM network inh | WT yeast gro inh | Lmaj promast
Cc1cccc(-n2c(=O)[nH]c3c(C(N)=O)nc(CC(C)C)nc32)c1 | 0 | 2 | 2 | 46 | 50*
O=C(Nc1ccccc1N1CCCC1)c1ccc([N+](=O)[O-])cc1Cl | 0 | 0 | 2 | -10 | 0
COc1ccc(O[C@H]2C=C[C@@H](c3ccccc3)O[C@@H]2CO/N=C(\C)CCN2CCc3nc(-c4ccccc4)c(-c4ccccc4)cc3C2)cc1 | 2 | 9 | 1 | 6 | 7
O=C(O)c1ccc(NC2CC(=O)N(Cc3ccccc3)C2=O)cc1 (stereo not given) | 0 | 1 | -1 | -19 | -4
COc1ccc(-c2nnc(SCc3ccccc3F)o2)cc1 | 1 | 7 | 2 | -11 | -2
O=C(N1CCCCCC1)n1c(Cc2ccccc2)nc2ccccc21 | 2 | 3 | 0 | 9 | 63*
COc1ccc(Cn2c(C3CC3)nc3ccc(NC(C)=O)cc3c2=O)cc1 | 1 | 3 | 10* | 24 | 11
N#Cc1ccc(-c2ccc(OCC(O)CN3CCOCC3)cc2)cc1 (stereo not given) | 0 | 12 | 0 | 0 | 84*
O=C(CCCC(=O)N1CCN(c2ccc([N+](=O)[O-])cc2)CC1)c1ccccc1 | 1 | 8 | 0 | 11 | 86*
O=C(Nc1nc2ccc(SC(F)F)cc2s1)c1ccc(NS(=O)(=O)c2ccc(F)c(F)c2)cc1 | -1 | -2 | 7 | -2 | 69*
CCOc1ccc(C(=O)NCCc2ccc3c(c2)OCCO3)cc1 | 0 | 7 | 1 | 7 | -5
CCCCn1c(CN2CCN(c3cccc(Cl)c3)CC2)nc2c1c(=O)n(C)c(=O)n2C | 0 | 1 | 0 | 72* | -7
CCCc1ccc(C2C3=C(CC(C)(C)CC3=O)NC3=C2C(=O)c2ccccc23)cc1 (stereo not given) | 0 | 0 | 7 | 13 | 88*
O=c1c2c3c(sc2nc2n1CCC2)CCC3 | 0 | 0 | 5 | 61* | 0
C/C(=N\Nc1cccc2cccnc12)c1ccccn1 | 0 | 4 | 0 | 32 | 51*
CNC(=S)N1N=C(c2ccc(C)cc2)CC1c1ccc(OC)cc1 (stereo not given) | 1 | 4 | 7 | 43 | 97*
CC(=O)N1N=C(N)SC1(C)C | 0 | 0 | 1 | 5 | -4
Cc1cccc(C)c1NC(=O)CN1C(=O)NC(C)(CCc2ccccc2)C1=O (stereo not given) | 2 | 17 | 1 | -1 | -1
COc1ccc(OCC(=O)N/N=C2/C=C(C)CC2)cc1 | 1 | 17 | 2 | -5 | 0
COc1cc(OC)cc(C(=O)NC(=S)NCc2ccco2)c1 | 1 | 7 | 9.5* | 7 | -6
O=C(CSc1ncnc2c1oc1ccccc12)OCc1ccccc1 | 0 | 1 | 8.8* | 5 | -3
CCCCC(=O)Nc1cccc(NC(=S)NC(=O)Cc2ccccc2)c1 | 0 | 0 | 8 | 1 | 52*
CCOC(=O)C1CCN(S(=O)(=O)c2cc(Cl)c(C)cc2OC)CC1 | 1 | 10 | 2 | 20 | 91*
CCOC(=O)c1sc(NC(=O)CSc2nnc(Cc3ccccc3)o2)c(C(=O)OCC)c1C | 10 | 11 | 8.9* | 27 | 4
O=C(O)CCN1C(=O)/C(=C\c2ccncc2)SC1=S | 1 | 1 | 0 | -18 | 9
SMILES | ABCB1 inh | ABCG2 inh | RAM network inh | WT yeast gro inh | Lmaj promast
CC(C)c1nc(CN(C)C(=O)N[C@H](C(=O)N[C@@H](Cc2ccccc2)C[C@H](O)[C@H](Cc2ccccc2)NC(=O)OCc2cncs2)C(C)C)cs1 | . | 1 | . | 1 | .
Cc1cccn2c(CN3CCCC(c4ccccc4)C3)c(C(=O)N3CCOCC3)nc12 (stereo not given) | 1 | 1 | -2 | 5 | 7
Cn1c(=O)c(=O)n(C)c2cc(S(=O)(=O)NCCOc3ccccc3Cl)ccc21 | 0 | 0 | 2 | -21 | -3
Cc1cc(NC2CCCCC2)nc2ccccc12 | 0 | 1 | 0 | 34 | 84*
CCCC(C(=O)NC(C)(C)C)N(C(=O)c1snc(C(N)=O)c1N)c1ccc2c(c1)OCCO2 (stereo not given) | 1 | 0 | 1 | -5 | 52*
CCc1ccc(C2c3[nH]c4ccccc4c3CCN2C(=O)CNC(N)=O)cc1 (stereo not given) | 0 | 4 | 0 | 3 | 16
COc1cc(S(=O)(=O)N(Cc2cccs2)CC2CCCO2)ccc1-n1cnnn1 (stereo not given) | 1 | 4 | 4 | 6 | 55*
Cc1cc(NCCO)c2ccccc2n1 | 0 | 1 | 1 | -9 | 5
CCOc1ccc(NC(=O)c2ccccc2NS(=O)(=O)c2ccc(F)cc2)c([N+](=O)[O-])c1 | 1 | 14 | 10* | 5 | 71*
CCOC(=O)c1cc(CC)sc1/N=C/C1C(=O)CCCC1=O | 1 | 6 | 0 | -9 | -13
O=C(Oc1cccc(NC2=NS(=O)(=O)c3ccccc32)c1)c1cccnc1 | 0 | 0 | 2 | -4 | -4
CC(C)(C)NC(=O)CN(C(=O)C(=O)Nc1ccc2c(c1)OCCO2)C(C)(C)C | 0 | 0 | 0 | -13 | 0
CCSc1nnc(NC(=O)C(C)Sc2nc3ccccc3[nH]2)s1 (stereo not given) | 1 | 3 | -1 | -10 | -4
Cn1cccc1CC(=O)NNC(=S)Nc1ccc(Cl)cc1Cl | 0 | -2 | 2 | 9 | -10
O=C(Cc1cccs1)Nc1cccc(C(=O)Nc2ccc(C(=O)O)cc2)c1 | 0 | 0 | 0 | 13 | -5
COc1ccc2sc(C)[n+](C)c2c1 | 0 | 1 | 2 | 9 | 0
CCc1ccc(/C=C2\Oc3cc(OS(C)(=O)=O)ccc3C2=O)cc1 | 0 | 1 | 8.5* | 5 | 8
CCOC(=O)C1(CCOc2ccccc2)CCN(Cc2cccc3c2OCO3)CC1 | 1 | 1 | 0 | 18 | 91*
COc1ccc(N(Cc2ccco2)C(=O)c2ccccc2F)cc1OC | 0 | 0 | 2 | -3 | 59*
Oc1ccc(Cl)cc1C=Nc1ccc2c3c(cccc13)CC2 | 0 | 10 | 3 | -6 | 84*
Cc1cc(OCCCCCNCCO)cc(C)c1Cl | 0 | -3 | 0 | 42 | 98*
CN(CCNC(=O)CN1CCN(Cc2ccccc2Cl)C1=O)Cc1ccccc1 | 0 | 1 | 1 | -4 | 59*
CN(C)c1ccc(C(=O)NC2(N3CCC3=O)CCCC2)cc1 | 0 | 0 | 1 | -12 | 2
COc1ccc(C2C(C#N)=C(N)Nc3nc4ccccc4n32)cc1 (stereo not given) | 1 | 9 | 3 | -9 | 65*
Cn1c(-c2sccc2OCc2ccc(Cl)cc2Cl)n[nH]c1=S | -2 | -4 | 6 | 64* | 20
CCC(C)NS(=O)(=O)c1ccc(NS(=O)(=O)c2ccc(F)cc2)cc1 (stereo not given) | 0 | 1 | 0 | 8 | 2
CC(C)(C)c1nc(SCC(=O)N2CCCC2)c2ccccc2n1 | 1 | 2 | 1 | -4 | 9
Cc1ccc(C(=O)NCc2ccccn2)cc1Cl | 0 | 2 | 0 | -14 | -5

Screens as filed in PubChem BioAssay.
